# Results taken from ChEMBL document CHEMBL1153436, “2-Pyridyl P1'-substituted symmetry-based human immunodeficiency virus protease inhibitors (A-792611 and A-790742) with potential for convenient dosing and reduced side effects” (J Med Chem, 2009).
# How the values were obtained:
# Rattus norvegicus [1] = test: Toxicity in Gunn rat assessed as unconjugated-bilirubin level at 125 mg/kg coadministered with ritonavir measured on day 2; conditions: in vivo
# [2] = Cmax in dog at 5 mg/kg, po; assay type: ADME, organism-based, Canis lupus familiaris; set-up: dose 5 mg/kg, route oral; conditions: in vivo
# Procedure, shortened: (§1)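 Male and female beagle dogs (n = 3) given oral gavage doses formulated as 5 mg/mL solutions in 5% dextrose with 20% ethanol, 30% propylene glycol and methanesulfonic acid, alone or with RTV (2.5 or 5 mg/kg). Plasma was taken at 12 time points over 12 h, extracted with ethyl acetate/hexane and analysed by reversed-phase HPLC with internal standard. AUC in µg·h/mL; Cmax and C12h in µg/mL.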
# [3] = Concentration of drug after 12 hrs in dog at 5 mg/kg, po coadministered with 5 mg/kg ritonavir; assay type: ADME, organism-based, Canis lupus familiaris; conditions: in vivo, read-out: Drug uptake
# Procedure, shortened: as §1
# Serum [4] = test: Drug level in Gunn rat serum at 125 mg/kg coadministered with ritonavir measured on day 2; assay type: ADME, organism-based; set-up: dose 125 mg/kg; conditions: in vivo
# Procedure, shortened: (§2)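 Gunn rats (n = 8-10 per arm) dosed orally with compound in 5% ethanol/95% propylene glycol with p-toluenesulfonic acid, together with 50 mg/kg RTV. Plasma was sampled 4 h after the first and second doses. Drug was measured by HPLC and bilirubin […]. Change in bilirubin (mg/dL) reported as mean with SD.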
# [5] = AUC in dog at 5 mg/kg, po coadministered with 2.5 mg/kg ritonavir; assay type: ADME, organism-based, Canis lupus familiaris; conditions: plasma
# Procedure, shortened: as §1
# Cytochrome P450 2C9 = Cytochrome P450 2C9 (Homo sapiens, UniProt P11712); test: Inhibition of CYP2C9 assessed as Tolbutamide hydroxylation; assay type: ADME
# Sequence of Cytochrome P450 2C9 (P11712 whole entry): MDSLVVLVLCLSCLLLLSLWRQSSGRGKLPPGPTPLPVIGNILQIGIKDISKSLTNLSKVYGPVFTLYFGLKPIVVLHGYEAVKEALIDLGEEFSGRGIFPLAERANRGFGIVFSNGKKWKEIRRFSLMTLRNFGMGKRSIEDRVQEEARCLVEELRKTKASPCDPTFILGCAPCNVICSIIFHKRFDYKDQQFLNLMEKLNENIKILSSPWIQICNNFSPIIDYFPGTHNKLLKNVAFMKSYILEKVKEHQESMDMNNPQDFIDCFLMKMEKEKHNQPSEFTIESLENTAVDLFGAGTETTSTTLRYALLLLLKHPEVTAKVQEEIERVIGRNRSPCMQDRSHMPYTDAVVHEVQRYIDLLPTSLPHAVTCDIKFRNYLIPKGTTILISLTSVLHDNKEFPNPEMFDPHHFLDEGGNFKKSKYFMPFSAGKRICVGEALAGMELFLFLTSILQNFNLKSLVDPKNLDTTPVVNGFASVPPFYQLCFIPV
# Procedure, shortened: (§3)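 CYP inhibition in vitro, with probe reactions of phenacetin O-deethylation (CYP1A2), tolbutamide hydroxylation (CYP2C9), S-mephenytoin hydroxylation (CYP2C19) and dextromethorphan O-demethylation (CYP2D6). Reported as IC50 in µM.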
# [6] = system: Human immunodeficiency virus 1; test: Antiviral activity against HIV1 bearing protease gene with P25 mutation infected in human MT4 cells after 5 days by MTT assay; assay type: functional, organism-based; conditions: Human immunodeficiency virus 1, MT4, 120 h
# [7] = system: Human immunodeficiency virus 1; test: Antiviral activity against HIV1 bearing protease gene with B26 mutation infected in human MT4 cells after 5 days by MTT assay; assay type: functional, organism-based; conditions: Human immunodeficiency virus 1, MT4, 120 h
# [8] = AUC in Sprague-Dawley rat at 5 mg/kg, po in presence of ritonavir; assay type: ADME, organism-based; set-up: dose 5 mg/kg, route oral; conditions: plasma
# Procedure, shortened: (§4)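 Male Sprague-Dawley-derived rats (n = 3) dosed iv or by oral gavage with 5 mg/mL solutions in 5% dextrose containing 20% ethanol, 30% propylene glycol and methanesulfonic acid equivalents. Plasma was sampled at 10 time points over 8 h, extracted into ethyl acetate/hexane and analysed by reversed-phase HPLC with internal standard. AUC in µg·h/mL.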
# [9] = AUC in dog at 5 mg/kg, po coadministered with 5 mg/kg ritonavir; assay type: ADME, organism-based, Canis lupus familiaris; conditions: plasma
# Procedure, shortened: as §1
# [10] = Concentration of drug after 12 hrs in dog at 5 mg/kg, po coadministered with 2.5 mg/kg ritonavir; assay type: ADME, organism-based, Canis lupus familiaris; conditions: in vivo, read-out: Drug uptake
# Procedure, shortened: as §1
# Cytochrome P450 1A2 = target: T1, Cytochrome P450 1A2 (Homo sapiens, UniProt P05177); test: Inhibition of CYP1A2 assessed as phenacetin O-deethylation; assay type: ADME
# T1 sequence (P05177 whole entry): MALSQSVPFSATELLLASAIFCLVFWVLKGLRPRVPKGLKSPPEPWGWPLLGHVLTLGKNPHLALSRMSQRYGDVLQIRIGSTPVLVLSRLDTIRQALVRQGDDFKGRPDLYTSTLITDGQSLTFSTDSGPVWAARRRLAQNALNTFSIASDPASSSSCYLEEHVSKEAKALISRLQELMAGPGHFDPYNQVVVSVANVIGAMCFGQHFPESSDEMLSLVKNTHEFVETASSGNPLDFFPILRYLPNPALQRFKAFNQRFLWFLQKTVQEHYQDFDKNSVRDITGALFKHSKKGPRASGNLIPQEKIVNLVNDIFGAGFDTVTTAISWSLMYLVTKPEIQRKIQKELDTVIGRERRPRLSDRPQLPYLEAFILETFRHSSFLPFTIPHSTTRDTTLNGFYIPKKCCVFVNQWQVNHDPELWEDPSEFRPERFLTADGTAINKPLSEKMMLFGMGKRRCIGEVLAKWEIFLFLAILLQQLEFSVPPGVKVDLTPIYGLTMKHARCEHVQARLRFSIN
# Procedure, shortened: as §3
# [11] = system: Human immunodeficiency virus 1; test: Antiviral activity against wild-type HIV1 pNL4-3 infected in human MT4 cells after 5 days by MTT assay; assay type: functional, organism-based; conditions: Human immunodeficiency virus 1, MT4, 120 h
# Cytochrome P450 3A4 = Cytochrome P450 3A4 (Homo sapiens, UniProt P08684); test: Inhibition of CYP3A4 assessed as midazolam 1'- hydroxylation; assay type: ADME
# Sequence of Cytochrome P450 3A4 (P08684 whole entry): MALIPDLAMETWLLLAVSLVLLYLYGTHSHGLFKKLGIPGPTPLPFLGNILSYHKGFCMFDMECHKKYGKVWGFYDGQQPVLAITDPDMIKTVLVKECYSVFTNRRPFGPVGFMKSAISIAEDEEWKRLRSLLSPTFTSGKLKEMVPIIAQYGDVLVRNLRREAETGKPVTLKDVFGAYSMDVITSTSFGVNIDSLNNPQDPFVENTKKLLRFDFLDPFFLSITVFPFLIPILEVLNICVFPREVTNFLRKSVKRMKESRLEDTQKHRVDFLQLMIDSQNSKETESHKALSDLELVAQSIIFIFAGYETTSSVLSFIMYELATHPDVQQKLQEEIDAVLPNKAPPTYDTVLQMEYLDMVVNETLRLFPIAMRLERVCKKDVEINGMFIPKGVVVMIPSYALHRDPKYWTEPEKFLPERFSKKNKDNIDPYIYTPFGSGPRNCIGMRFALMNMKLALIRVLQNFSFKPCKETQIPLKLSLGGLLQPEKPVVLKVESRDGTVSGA
# Procedure, shortened: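 CYP3A4 inhibition was measured as midazolam 1′-hydroxylation and expressed as Ki in nM.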
# [12] = Clearance in Sprague-Dawley rat at 5 mg/kg, iv; assay type: ADME, organism-based; set-up: dose 5 mg/kg, route intravenous; conditions: in vivo
# Procedure, shortened: as §4
# [13] = Cmax in dog at 5 mg/kg, po coadministered with 5 mg/kg ritonavir; assay type: ADME, organism-based, Canis lupus familiaris; set-up: dose 5 mg/kg, route oral; conditions: in vivo
# Procedure, shortened: as §1
# [14] = AUC in Sprague-Dawley rat at 5 mg/kg, po; assay type: ADME, organism-based; set-up: dose 5 mg/kg, route oral; conditions: plasma
# Procedure, shortened: as §4
# [15] = Protein binding in human plasma by equilibrium dialysis; assay type: ADME, cell-free; conditions: read-out: PB (converted)
# Procedure, shortened: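 Percentage bound in human plasma, determined by equilibrium dialysis.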
# [16] = Cmax in dog at 5 mg/kg, po coadministered with 2.5 mg/kg ritonavir; assay type: ADME, organism-based, Canis lupus familiaris; set-up: dose 5 mg/kg, route oral; conditions: in vivo
# Procedure, shortened: as §1
# Cathepsin D = Cathepsin D (Homo sapiens, UniProt P07339); test: Inhibition of cathepsin D
# Sequence of Cathepsin D (P07339 65-162 limits assumed): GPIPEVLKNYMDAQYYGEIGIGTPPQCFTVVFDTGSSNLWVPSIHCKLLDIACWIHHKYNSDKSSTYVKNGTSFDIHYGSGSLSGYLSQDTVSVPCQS
# Sequence of Cathepsin D (P07339 169-412 limits assumed): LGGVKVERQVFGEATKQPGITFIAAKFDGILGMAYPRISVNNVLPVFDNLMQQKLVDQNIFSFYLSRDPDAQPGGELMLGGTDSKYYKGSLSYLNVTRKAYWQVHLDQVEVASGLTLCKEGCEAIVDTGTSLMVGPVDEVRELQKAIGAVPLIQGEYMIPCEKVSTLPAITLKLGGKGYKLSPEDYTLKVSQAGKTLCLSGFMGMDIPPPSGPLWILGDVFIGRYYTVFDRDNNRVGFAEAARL
# Renin = target: T2, Renin (Homo sapiens, UniProt P00797); test: Inhibition of renin
# T2 sequence (P00797 whole entry): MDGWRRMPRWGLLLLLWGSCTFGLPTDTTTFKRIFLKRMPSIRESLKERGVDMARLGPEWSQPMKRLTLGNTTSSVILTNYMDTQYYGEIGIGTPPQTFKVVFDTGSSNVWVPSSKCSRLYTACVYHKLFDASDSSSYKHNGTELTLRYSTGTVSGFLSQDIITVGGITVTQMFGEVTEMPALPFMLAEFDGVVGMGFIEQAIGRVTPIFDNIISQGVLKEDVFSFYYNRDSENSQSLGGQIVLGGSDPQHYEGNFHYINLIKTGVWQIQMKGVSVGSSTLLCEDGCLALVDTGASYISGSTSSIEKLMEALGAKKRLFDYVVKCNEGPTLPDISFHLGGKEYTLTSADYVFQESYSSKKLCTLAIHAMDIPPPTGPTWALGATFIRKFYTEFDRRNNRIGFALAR
# [17] = system: Human immunodeficiency virus 1; test: Antiviral activity against wild-type HIV1 pNL4-3 infected in human MT4 cells after 5 days by MTT assay in presence of 50% human serum; assay type: functional, organism-based; conditions: Human immunodeficiency virus 1, MT4, 120 h
# [18] = system: Human immunodeficiency virus 1; test: Fold resistance, ratio of EC50 for HIV1 bearing protease gene with A17 mutation to EC50 for wild-type HIV1 pNL4-3; assay type: functional
# Procedure, shortened: (§5)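 HIV-1 A17 mutant clone carrying protease mutations L10F, V32I, M46I, I47V, Q58E and I84V, generated by in vitro serial passage under LPV/RTV. EC50 was determined in MT-4 cells. Wild-type reference strain was HIV-1 pNL4-3.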
# [19] = Solubility at pH 7.4; assay type: physicochemical; conditions: buffer
# Procedure, shortened: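 Solubility measured in µg/mL at pH 7.4 and 25 °C.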
# Cytochrome P450 2D6 = Cytochrome P450 2D6 (Homo sapiens, UniProt P10635); test: Inhibition of CYP2D6 assessed as dextromethorphan O-demethylation; assay type: ADME
# Sequence of Cytochrome P450 2D6 (P10635 whole entry): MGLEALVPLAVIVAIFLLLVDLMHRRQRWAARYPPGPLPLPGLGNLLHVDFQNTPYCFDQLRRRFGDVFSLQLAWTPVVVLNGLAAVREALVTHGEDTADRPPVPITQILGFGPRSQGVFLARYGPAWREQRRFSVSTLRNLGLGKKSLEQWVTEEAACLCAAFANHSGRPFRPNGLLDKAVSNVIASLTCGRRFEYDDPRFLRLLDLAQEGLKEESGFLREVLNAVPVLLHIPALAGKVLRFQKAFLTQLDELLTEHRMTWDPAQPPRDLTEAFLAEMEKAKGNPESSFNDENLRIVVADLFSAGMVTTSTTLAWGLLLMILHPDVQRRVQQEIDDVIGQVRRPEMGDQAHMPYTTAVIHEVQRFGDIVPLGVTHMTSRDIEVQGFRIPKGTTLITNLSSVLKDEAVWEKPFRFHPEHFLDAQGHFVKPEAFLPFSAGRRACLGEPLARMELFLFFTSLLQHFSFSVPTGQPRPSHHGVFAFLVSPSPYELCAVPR
# Procedure, shortened: as §3
# [20] = system: Human immunodeficiency virus 1; test: Antiviral activity against HIV1 bearing protease gene with A17 mutation infected in human MT4 cells after 5 days by MTT assay; assay type: functional, organism-based; conditions: Human immunodeficiency virus 1, MT4, 120 h
# Procedure, shortened: as §5
# [21] = Half life in Sprague-Dawley rat at 5 mg/kg, iv; assay type: ADME, organism-based; set-up: dose 5 mg/kg, route intravenous; conditions: in vivo
# Procedure, shortened: as §4
# [22] = Inhibition of HIV protease; set-up: species or system Human immunodeficiency virus
# [23] = AUC in dog at 5 mg/kg, po; assay type: ADME, organism-based, Canis lupus familiaris; set-up: dose 5 mg/kg, route oral; conditions: plasma
# Procedure, shortened: as §1
# [24] = Oral bioavailability in Sprague-Dawley rat at 5 mg/kg; assay type: ADME, organism-based; conditions: in vivo
# Procedure, shortened: as §4
# [25] = Inhibition of human pepsin
# Cytochrome P450 2C19 = Cytochrome P450 2C19 (Homo sapiens, UniProt P33261); test: Inhibition of CYP2C19 assessed as S-mephenytion hydroxylation; assay type: ADME
# Sequence of Cytochrome P450 2C19 (P33261 whole entry): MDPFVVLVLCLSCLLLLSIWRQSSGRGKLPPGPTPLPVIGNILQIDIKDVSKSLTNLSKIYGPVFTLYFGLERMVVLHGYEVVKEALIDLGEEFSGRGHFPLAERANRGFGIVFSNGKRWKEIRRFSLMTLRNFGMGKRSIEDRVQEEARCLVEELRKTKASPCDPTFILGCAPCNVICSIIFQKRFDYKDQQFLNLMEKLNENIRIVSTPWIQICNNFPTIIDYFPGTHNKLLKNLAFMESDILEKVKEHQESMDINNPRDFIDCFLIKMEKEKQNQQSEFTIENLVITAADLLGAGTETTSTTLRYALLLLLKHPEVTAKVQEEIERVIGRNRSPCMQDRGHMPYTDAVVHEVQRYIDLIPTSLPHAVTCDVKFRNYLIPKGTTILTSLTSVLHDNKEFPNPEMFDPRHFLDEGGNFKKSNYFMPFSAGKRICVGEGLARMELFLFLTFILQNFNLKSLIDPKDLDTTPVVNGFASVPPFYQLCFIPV
# Procedure, shortened: as §3
# Serum [26] = test: Drug level in Gunn rat serum at 125 mg/kg coadministered with ritonavir measured on day 1; assay type: ADME, organism-based; set-up: dose 125 mg/kg; conditions: in vivo
# Procedure, shortened: as §2
# Rattus norvegicus [27] = test: Toxicity in Gunn rat assessed as unconjugated-bilirubin level at 125 mg/kg coadministered with ritonavir measured on day 1; assay type: organism-based; set-up: dose 125 mg/kg; conditions: in vivo
# Procedure, shortened: as §2
# [28] = AUC in dog at 2.5 mg/kg; assay type: ADME, organism-based, Canis lupus familiaris; set-up: dose 2.5 mg/kg; conditions: plasma
# Procedure, shortened: as §1
smiles,measurement,setting,value
COC(=O)N[C@H](C(=O)N[C@@H](Cc1ccc(-c2ccccn2)cc1)C[C@H](O)[C@H](Cc1ccccc1)NC(=O)[C@@H](N1CCN(Cc2ccccc2)C1=O)C(C)(C)C)C(C)(C)C,Activity,Rattus norvegicus [1],0.133 mg/dL
same,Cmax,[2],170 ng/mL
same,concentration at 12 h,[3],924 ng/mL
same,Drug uptake,Serum [4],5.33 µg/mL
same,AUC,[5],19000 ng·h/mL
same,IC50,Cytochrome P450 2C9,> 10000 nM
same,EC50,[6],103 nM
same,EC50,[7],140 nM
same,AUC,[8],3500 ng·h/mL
same,AUC,[9],41900 ng·h/mL
same,concentration at 12 h,[10],68 ng/mL
same,IC50,Cytochrome P450 1A2,> 10000 nM
same,EC50,[11],2 nM
same,Ki,Cytochrome P450 3A4,18 nM
same,clearance,[12],19.2 mL/min/kg
same,Cmax,[13],5890 ng/mL
same,AUC,[14],150 ng·h/mL
same,fraction unbound,[15],0.0034
same,Cmax,[16],3910 ng/mL
same,Ki,Cathepsin D,4300 nM
same,Ki,Renin,> 4000 nM
same,EC50,[17],12 nM
same,Ratio EC50,[18],11
same,solubility,[19],< 0.15 µg/mL
same,IC50,Cytochrome P450 2D6,> 10000 nM
same,EC50,[20],22 nM
same,half-life,[21],1 h
same,Ki,[22],0.015 nM
same,AUC,[23],210 ng·h/mL
same,bioavailability,[24],3.4%
same,Ki,[25],177000 nM
same,IC50,Cytochrome P450 2C19,> 10000 nM
same,Drug uptake,Serum [26],2.45 µg/mL
same,Activity,Rattus norvegicus [27],0.144 mg/dL
CC(C)c1nc(CN(C)C(=O)N[C@H](C(=O)N[C@@H](Cc2ccccc2)C[C@H](O)[C@H](Cc2ccccc2)NC(=O)OCc2cncs2)C(C)C)cs1 [RITONAVIR],AUC,[28],1560 ng·h/mL
same,AUC,[23],8800 ng·h/mL
